Test results as given in ChEMBL document CHEMBL3232993, “Design, synthesis, and structure-activity relationship of a novel series of GluN2C-selective potentiators” (J Med Chem, 2014).
Activity calls are given as the source filed them. No cut-off for these calls is given here.

Legend:
Format in all cases: cell-based
[1] = molecular target: Glutamate NMDA receptor; Grin1/Grin2b (Rattus norvegicus) (UniProt P35439+Q00960); assay: Potentiation of rat recombinant GluN1/GluN2B expressed in Xenopus laevis oocytes assessed as increase in glutamate/glycine-induced current response at 30 uM by two-electrode voltage clamp technique relative to control
Procedure, shortened: (§1)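 Two-electrode voltage clamp at −40 mV on Xenopus oocytes coexpressing GluN1 with GluN2A, 2B, 2C or 2D. […] Compounds came from 20 mM DMSO stocks, with 0.05–0.5% final DMSO. Some GluN2A oocytes were injected with K-BAPTA to limit current run-up. Recording solution was pH 7.4, 23 °C.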

[2] = molecular target: Glutamate NMDA receptor; Grin1/Grin2c (Rattus norvegicus, UniProt P35439+Q00961); assay: Potentiation of rat recombinant GluN1/GluN2C expressed in Xenopus laevis oocytes assessed as increase in glutamate/glycine-induced current response by two-electrode voltage clamp technique relative to control
[3] = molecular target: Glutamate NMDA receptor; Grin1/Grin2a (Rattus norvegicus) (UniProt P35439+Q00959); assay: Potentiation of rat recombinant GluN1/GluN2A expressed in Xenopus laevis oocytes assessed as increase in glutamate/glycine-induced current response at 30 uM by two-electrode voltage clamp technique relative to control; procedure, shortened: as §1
[4] = molecular target: Ionotropic glutamate receptor NMDA 1/2D (Rattus norvegicus) (UniProt P35439+Q62645); assay: Potentiation of rat recombinant GluN1/GluN2D expressed in Xenopus laevis oocytes assessed as increase in glutamate/glycine-induced current response at 30 uM by two-electrode voltage clamp technique relative to control; procedure, shortened: as §1
[5] = molecular target: Glutamate NMDA receptor; Grin1/Grin2c (Rattus norvegicus) (UniProt P35439+Q00961); assay: Potentiation of rat recombinant GluN1/GluN2C expressed in Xenopus laevis oocytes assessed as increase in glutamate/glycine-induced current response at 30 uM by two-electrode voltage clamp technique relative to control; procedure, shortened: as §1

Activity [1] [%] | Activity [3] [%] | Activity [4] [%] | Activity [5] | SMILES | EC50 [2] [µM] | max activation [5] [%]
87 | 111 | 85 | 106% | COC(=O)c1ccc(C2C(C(=O)c3cccnc3)=C(O)C(=O)N2CCc2cn(C)c3ccccc23)cc1 (stereo unspecified) |  | 
94 | 100 | 88 | 93% | CC(=O)C1=C(O)C(=O)N(CCc2c[nH]c3ccccc23)C1c1ccc(C(=O)O)cc1 (stereo unspecified) |  | 
86 | 118 | 89 | 101% | CN(C)C(=O)c1ccc(C2C(C(=O)c3cccnc3)=C(O)C(=O)N2CCc2c[nH]c3ccccc23)cc1 (stereo unspecified) |  | 
93 | 96 | 98 | 84% | COC(=O)c1ccc(C2C(C(=O)c3cccnc3)=C(O)C(=O)N2CCCc2c[nH]c3ccccc23)cc1 (stereo unspecified) |  | 
89 | 98 | 94 | 100% | N#Cc1ccc(C2C(C(=O)c3cccnc3)=C(O)C(=O)N2CCc2c[nH]c3ccccc23)cc1 (stereo unspecified) |  | 
83 | 106 | 77 | 94% | CC(=O)C1=C(O)C(=O)N(CCc2c[nH]c3ccccc23)C1c1ccc([N+](=O)[O-])cc1 (stereo unspecified) |  | 
83 | 99 | 93 | 114% | COC(=O)c1ccc(C2C(C(C)=O)=C(O)C(=O)N2CCc2c[nH]c3ccccc23)cc1F (stereo unspecified) |  | 
117 | 108 | 99 | 95% | COC(=O)c1ccc(C2C(C(C)=O)=C(O)C(=O)N2CCc2ccccc2)cc1 (stereo unspecified) |  | 
90 | 112 | 91 | 94% | COC(=O)c1ccc(C2C(C(=O)c3cccnc3)=C(O)C(=O)N2CCc2c[nH]c3ccc(OC)cc23)cc1 (stereo unspecified) |  | 
107 | 104 | 89 | 84% | COC(=O)c1ccc(C2C(C(=O)c3ccncc3)=C(O)C(=O)N2CCn2cnc3ccccc32)cc1 (stereo unspecified) |  | 
 |  |  | inactive | COC(=O)c1ccc(C2C(C(C)=O)=C(O)C(=O)N2CCc2c(C)[nH]c3ccccc23)cc1 (stereo in doubt; 106b) |  | 
105 | 96 | 89 | 93% | CNC(=O)c1ccc(C2C(C(=O)c3cccnc3)=C(O)C(=O)N2CCc2c[nH]c3ccccc23)cc1 (stereo unspecified) |  | 
101 | 106 | 87 | 84% | COC(=O)c1ccc(C2C(C(=O)c3ccncc3)=C(O)C(=O)N2Cc2c[nH]c3ccccc23)cc1 (stereo unspecified) |  | 
 |  |  |  | COC(=O)c1ccc(C2C(C(C)=O)=C(O)C(=O)N2CCc2c(C)[nH]c3ccccc23)cc1 (stereo in doubt; 106a) |  | 259
95 | 101 | 94 | 89% | COC(=O)c1ccc(C2C(C(=O)c3ccncc3)=C(O)C(=O)N2CCc2c[nH]cn2)cc1 (stereo unspecified) |  | 
81 | 99 | 66 | 85% | CC(=O)C1=C(O)C(=O)N(CCc2c[nH]c3ccccc23)C1c1ccc(C(=O)OC(C)(C)C)cc1 (stereo unspecified) |  | 

Activity [1] [%] | Activity [3] [%] | Activity [4] [%] | Activity [5] | SMILES | EC50 [2] [µM] | max activation [5] [%]
90 | 92 | 80 | 109% | COC(=O)c1ccc(C2C(C(=O)c3cccc(OC)c3)=C(O)C(=O)N2CCc2c[nH]c3ccccc23)cc1 (stereo unspecified) |  | 
88 | 74 | 73 | 114% | CNS(=O)(=O)c1ccc(C2C(C(=O)c3cccnc3)=C(O)C(=O)N2CCc2c[nH]c3ccccc23)cc1 (stereo unspecified) |  | 
78 | 106 | 75 | 97% | COC(=O)c1ccc(C2C(C(=O)c3ccccn3)=C(O)C(=O)N2CCc2c[nH]c3ccccc23)cc1 (stereo unspecified) |  | 
80 | 98 | 86 | 92% | COC(=O)c1ccc(C2C(C(C)=O)=C(O)C(=O)N2CCc2c[nH]c3ccccc23)cc1OC (stereo unspecified) |  | 
85 | 93 | 75 | 102% | COC(=O)c1ccc(C2C(C(C)=O)=C(N)C(=O)N2CCc2c[nH]c3ccccc23)cc1 (stereo unspecified) |  | 
95 | 88 | 83 | 113% | COC(=O)c1ccc(C2C(C(C)=O)=C(O)C(=O)N2CCc2c[nH]c3ccccc23)cc1Cl (stereo unspecified) |  | 
70 | 112 | 74 | 85% | COC(=O)c1ccc(C2C(C(=O)c3cccnc3)=C(O)C(=O)N2CCc2c[nH]c3cccc(C)c23)cc1 (stereo unspecified) |  | 
95 | 96 | 83 | 102% | CC(=O)C1=C(O)C(=O)N(CCc2c[nH]c3ccccc23)C1c1ccc(C(=O)OC(C)C)cc1 (stereo unspecified) |  | 
92 | 101 | 91 | 90% | NC(=O)c1ccc(C2C(C(=O)c3cccnc3)=C(O)C(=O)N2CCc2c[nH]c3ccccc23)cc1 (stereo unspecified) |  | 
91 | 108 | 86 | 88% | COC(=O)c1ccc(C2C(C(C)=O)=C(O)C(=O)N2CCc2c[nH]c3ccccc23)cc1C (stereo unspecified) |  | 
82 | 86 | 83 | 123% | NS(=O)(=O)c1ccc(C2C(C(=O)c3cccnc3)=C(O)C(=O)N2CCc2c[nH]c3ccccc23)cc1 (stereo unspecified) |  | 130
88 | 99 | 94 | 94% | COC(=O)c1cccc(C2C(C(C)=O)=C(O)C(=O)N2CCc2c[nH]c3ccccc23)c1 (stereo unspecified) |  | 
88 | 97 | 95 | 179% | COC(=O)c1ccc(C2C(C(C)=O)=C(O)C(=O)N2CCc2c(C)[nH]c3ccccc23)cc1 (racemic) |  | 217
78 | 88 | 93 | 99% | COC(=O)c1ccccc1C1C(C(C)=O)=C(O)C(=O)N1CCc1c[nH]c2ccccc12 (stereo unspecified) |  | 
83 | 96 | 80 | 113% | COC(=O)c1ccc(C2C(C(=O)c3cccnc3)=C(O)C(=O)N2CCc2coc3ccccc23)cc1 (stereo unspecified) |  | 

SMILES | Activity [1] [%] | Activity [3] [%] | Activity [4] [%] | Activity [5] | EC50 [2] [µM] | max activation [5] [%]
COC(=O)c1ccc(C2C(C(=O)c3cccc(F)c3)=C(O)C(=O)N2CCc2c[nH]c3ccccc23)cc1 (stereo unspecified) | 83 | 98 | 78 | 133% | 11 | 136
CCC(=O)C1=C(O)C(=O)N(CCc2c[nH]c3ccccc23)C1c1ccc(C(=O)OC)cc1 (stereo unspecified) | 77 | 85 | 78 | 160% | 24 | 204
COC(=O)c1ccc(C2C(C(=O)c3cccnc3)=C(O)C(=O)N2CCc2c[nH]c3cc(F)ccc23)cc1 (stereo unspecified) | 64 | 94 | 82 | 163% | 13 | 167
COC(=O)c1ccc(C2C(C(C)=O)=C(O)C(=O)N2CCc2c[nH]c3ccccc23)c(OC)c1 (stereo unspecified) | 83 | 102 | 100 | 132% | 46 | 183
CCCC(=O)OC1=C(C(C)=O)C(c2ccc(C(=O)OC)cc2)N(CCc2c(C)[nH]c3ccccc23)C1=O (stereo unspecified) | 93 | 112 | 93 | 186% | 17 | 184
COC(=O)c1ccc(C2C(C(C)=O)=C(OC(C)=O)C(=O)N2CCc2c[nH]c3ccccc23)cc1 (stereo unspecified) | 90 | 95 | 92 | 120% | 52 | 173
COC(=O)c1ccc(C2C(C(=O)c3cccnc3)=C(O)C(=O)N2CCc2c[nH]c3cc(OC)ccc23)cc1 (stereo unspecified) | 98 | 84 | 85 | 194% | 8 | 204
CCOC(=O)c1ccc(C2C(C(C)=O)=C(O)C(=O)N2CCc2c[nH]c3ccccc23)c(O)c1 (stereo unspecified) | 100 | 110 | 88 | 145% | 40 | 194
COC(=O)c1ccc(C2C(C(C)=O)=C(OC)C(=O)N2CCc2c[nH]c3ccccc23)cc1 (stereo unspecified) | 91 | 109 | 82 | 127% | 37 | 163
COC(=O)c1ccc(C2C(C(=O)C(C)(C)C)=C(O)C(=O)N2CCc2c[nH]c3ccccc23)cc1 (stereo unspecified) | 93 | 87 | 79 | 129% | 52 | 187
COC(=O)c1ccc(C2C(C(=O)c3ccncc3)=C(O)C(=O)N2CCc2c[nH]c3ccccc23)cc1 (stereo unspecified) | 87 | 92 | 84 | 186% | 8.9 | 196
